Columns and labels:
HeLa and glioma cells = conditions: cited from earlier work
CLL cells = experiment: MTT cell viability assay in primary CLL samples; format: cell-based, human; conditions: six fresh primary CLL patient samples, 24 hours with 0-20 μM peptide
In short: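 Human PBMCs isolated from fresh patient blood by density centrifugation and kept in RPMI 1640 with 10% FBS and penicillin/streptomycin. Seeded at 3 × 10^5 cells/well with 0–20 µmol/l unlabelled test peptide under tissue-culture conditions, then MTT read-out. Viability expressed as percentage of untreated controls.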

Substance | Cell uptake and distribution (in words) (HeLa and glioma cells) | Cell viability (in words) (CLL cells)
FFLIPKG-R8 | diffusely label the cytoplasm within five minutes | –
NH2-asrslhslaG-Ahx-rrrrrrrrGC-COOH [asr-a-r8] | – | no loss of viability

Reference: PMC3232455 (Molecular therapy : the journal of the American Society of …, 2011)
